Experimental data as given in paper PMC9320808 (Chemmedchem, 2022).
Read-outs that look alike come from different tables or passages of the source.

Experiments:
PD‐1/PD−L1 = PD‐1/PD−L1 (Homo sapiens, UniProt Q9NZQ7); assay: Homogenous time-resolved fluorescence; format: binding; details: read-out: Measured IC50; HTRF PD-1/PD-L1 assay; mean±SD, n=2–3 in triplicate
Method in brief: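 Competitive TR-FRET (HTRF) kit assay: PD-L1-6His-tag and PD-1-Ig, detected by anti-human IgG-Eu³⁺ cryptate and anti-6HIS-XL665 antibody. Test compounds plated per the kit instructions. Signal read on a multimode plate reader, and IC50 derived from the inhibition of PD-1/PD-L1 binding.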

PD−L1 = details: cited from earlier work

PD‐1/PD−L1, sequence (Q9NZQ7 19-238 limits assumed): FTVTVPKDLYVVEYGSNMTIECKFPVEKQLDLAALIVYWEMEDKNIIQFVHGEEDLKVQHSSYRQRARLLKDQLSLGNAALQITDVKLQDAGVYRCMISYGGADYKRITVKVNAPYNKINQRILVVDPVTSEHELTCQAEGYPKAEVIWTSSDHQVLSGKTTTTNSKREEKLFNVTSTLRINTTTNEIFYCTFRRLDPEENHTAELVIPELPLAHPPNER

Row | Substance | IC50 (PD‐1/PD−L1) [nM] | IC50 (PD−L1; read-out: Reported IC50, literature value) [nM] | IC50 (PD−L1; read-out: reported IC50, reported value for BMS71) [nM]
1 | Atezolizumab: therapeutic antibody targeting PD−L1 | 2.25 ± 0.36 | 3.83 | 
2 | Cyclo(AcPhe−^mPhe−^mNle−^mGly−Asp−Val−^mPhe−Tyr−^mGly−Trp−Tyr−Leu−Cys)‐Gly−NH2 [BMS71] |  |  | 7
